How the values were obtained:
Mus musculus [1] = assay: Toxicity in SCID mouse xenografted with human UKE1 cells assessed as body weight loss at 3 mg/kg, po bid administered for 14 days measured on day 31 (reference value: 7.1%); format: organism-based; parameters: dose 3 mg/kg, route oral; conditions: in vivo, 336 h
Method in brief: (§1)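 UKE-1 cells mixed with matrigel implanted subcutaneously in female SCID mice. On day 15, mice randomized at a mean tumor volume of about 150 mm³. Oral gavage twice daily at 3 or 10 mg/kg, or vehicle, for 14 days. Tumor volume and body weight tracked through the dosing phase.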

[2] = Cytotoxicity against mouse BA/F3 cells expressing TEL-Jak1 after 72 hrs by MTS assay; format: functional; conditions: BaF3, 72 h
Method in brief: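 BaF3 cells transfected with the kinase domain of Jak1, Jak3 or Tyk2 (TEL fusions). Growth inhibition measured as the counter-screen for cellular selectivity.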

[3] = target: Protein kinase C zeta type (Homo sapiens, UniProt Q05513); assay: Inhibition of human PKCzeta
Method in brief: (§2)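 Panel of 82 kinases. Radiometric filter-binding assay with ATP at or near Km. Compound tested at 0.01, 0.10 and 1.0 μM. Values expressed as minimum possible fold selectivity against Jak2.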

[4] = Antitumor activity against human UKE1 cells xenografted in SCID mouse assessed as tumor growth inhibition at 3 mg/kg, po bid administered for 14 days measured on day 28; format: functional; conditions: read-out: TGI; method in brief: as §1
[5] = target: T1, Tyrosine-protein kinase JAK3 (Homo sapiens, UniProt P52333); assay: Inhibition of Jak3 (unknown origin)
T1 sequence (P52333 whole entry): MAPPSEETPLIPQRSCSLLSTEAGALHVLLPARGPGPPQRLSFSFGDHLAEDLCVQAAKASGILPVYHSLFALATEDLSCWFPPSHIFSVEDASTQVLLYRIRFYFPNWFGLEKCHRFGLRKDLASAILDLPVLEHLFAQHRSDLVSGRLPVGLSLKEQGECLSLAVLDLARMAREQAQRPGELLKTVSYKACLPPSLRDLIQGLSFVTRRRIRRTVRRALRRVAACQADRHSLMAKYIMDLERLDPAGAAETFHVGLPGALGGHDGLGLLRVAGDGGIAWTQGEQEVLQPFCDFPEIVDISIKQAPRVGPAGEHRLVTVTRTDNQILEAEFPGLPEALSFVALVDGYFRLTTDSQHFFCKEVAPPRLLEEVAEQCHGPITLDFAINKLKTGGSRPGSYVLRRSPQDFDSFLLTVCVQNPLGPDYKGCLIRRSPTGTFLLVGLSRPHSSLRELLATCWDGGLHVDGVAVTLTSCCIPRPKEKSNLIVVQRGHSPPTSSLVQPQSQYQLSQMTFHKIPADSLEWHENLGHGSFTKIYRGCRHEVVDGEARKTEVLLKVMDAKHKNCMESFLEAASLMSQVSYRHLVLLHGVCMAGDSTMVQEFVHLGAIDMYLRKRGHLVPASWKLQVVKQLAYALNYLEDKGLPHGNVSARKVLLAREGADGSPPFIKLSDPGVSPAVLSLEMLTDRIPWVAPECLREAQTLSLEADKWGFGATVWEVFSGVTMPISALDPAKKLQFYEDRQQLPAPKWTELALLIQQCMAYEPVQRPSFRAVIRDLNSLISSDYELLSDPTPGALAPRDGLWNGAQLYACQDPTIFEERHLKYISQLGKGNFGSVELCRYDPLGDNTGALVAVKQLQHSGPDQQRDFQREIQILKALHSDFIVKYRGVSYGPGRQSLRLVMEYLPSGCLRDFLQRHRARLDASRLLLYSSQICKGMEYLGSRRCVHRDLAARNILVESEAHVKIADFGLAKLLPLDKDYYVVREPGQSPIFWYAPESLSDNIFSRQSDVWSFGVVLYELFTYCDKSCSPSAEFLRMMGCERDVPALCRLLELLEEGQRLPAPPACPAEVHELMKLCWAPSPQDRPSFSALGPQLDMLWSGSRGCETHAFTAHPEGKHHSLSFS

Mus musculus [6] = assay: In vivo inhibition of Jak2 in mouse transfected with mouse BA/F3 cells expressing TEL-Jak2 assessed as inhibition of STAT5 phosphorylation at 10 mg/kg, po after 12 hrs by Western blotting analysis; format: functional; conditions: BaF3, 12 h
Method in brief: (§3)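 Mice bearing BaF3 TEL-JAK2 cells given a single oral dose of 3, 5 or 10 mg/kg and sacrificed at various times after dosing. Spleen lysates probed for phospho-STAT5 and total STAT5 by Western blot, and pSTAT5 inhibition assessed.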

[7] = Half life in beagle dog at 10 mg/kg, po; format: ADME, organism-based, Canis lupus familiaris; parameters: dose 10 mg/kg, route oral; conditions: in vivo
Method in brief: (§4)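 Male beagle dogs. Oral dose 10 mg/kg in 0.1% HPMC, pH 2. IV dose 2.5 mg/kg in 20% TEG/D5W. […] Clearance, Vdss, half-life and oral bioavailability (F%) derived from the plasma profiles.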

[8] = target: Casein kinase II subunit alpha' (Homo sapiens, UniProt P19784); assay: Inhibition of human CK2alpha2; method in brief: as §2
Chain of Casein kinase II subunit alpha' (P19784 whole entry): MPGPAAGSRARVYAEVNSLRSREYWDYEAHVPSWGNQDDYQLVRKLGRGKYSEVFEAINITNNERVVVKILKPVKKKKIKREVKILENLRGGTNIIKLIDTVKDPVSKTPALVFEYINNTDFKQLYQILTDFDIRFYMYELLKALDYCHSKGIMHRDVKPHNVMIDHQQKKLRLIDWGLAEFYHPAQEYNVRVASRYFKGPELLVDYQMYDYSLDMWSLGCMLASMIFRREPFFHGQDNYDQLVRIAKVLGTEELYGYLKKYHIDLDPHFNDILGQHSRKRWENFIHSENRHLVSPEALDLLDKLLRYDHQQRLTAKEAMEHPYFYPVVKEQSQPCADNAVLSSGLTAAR

[9] = target: Tyrosine-protein kinase JAK1 (Mus musculus, UniProt P52332); assay: (§5) Inhibition of Jak1 in mouse BA/F3 cells expressing TEL-Jak1 assessed as inhibition of STAT5 phosphorylation by Western blotting analysis; format: cell-based, BaF3
Chain of Tyrosine-protein kinase JAK1 (P52332 whole entry): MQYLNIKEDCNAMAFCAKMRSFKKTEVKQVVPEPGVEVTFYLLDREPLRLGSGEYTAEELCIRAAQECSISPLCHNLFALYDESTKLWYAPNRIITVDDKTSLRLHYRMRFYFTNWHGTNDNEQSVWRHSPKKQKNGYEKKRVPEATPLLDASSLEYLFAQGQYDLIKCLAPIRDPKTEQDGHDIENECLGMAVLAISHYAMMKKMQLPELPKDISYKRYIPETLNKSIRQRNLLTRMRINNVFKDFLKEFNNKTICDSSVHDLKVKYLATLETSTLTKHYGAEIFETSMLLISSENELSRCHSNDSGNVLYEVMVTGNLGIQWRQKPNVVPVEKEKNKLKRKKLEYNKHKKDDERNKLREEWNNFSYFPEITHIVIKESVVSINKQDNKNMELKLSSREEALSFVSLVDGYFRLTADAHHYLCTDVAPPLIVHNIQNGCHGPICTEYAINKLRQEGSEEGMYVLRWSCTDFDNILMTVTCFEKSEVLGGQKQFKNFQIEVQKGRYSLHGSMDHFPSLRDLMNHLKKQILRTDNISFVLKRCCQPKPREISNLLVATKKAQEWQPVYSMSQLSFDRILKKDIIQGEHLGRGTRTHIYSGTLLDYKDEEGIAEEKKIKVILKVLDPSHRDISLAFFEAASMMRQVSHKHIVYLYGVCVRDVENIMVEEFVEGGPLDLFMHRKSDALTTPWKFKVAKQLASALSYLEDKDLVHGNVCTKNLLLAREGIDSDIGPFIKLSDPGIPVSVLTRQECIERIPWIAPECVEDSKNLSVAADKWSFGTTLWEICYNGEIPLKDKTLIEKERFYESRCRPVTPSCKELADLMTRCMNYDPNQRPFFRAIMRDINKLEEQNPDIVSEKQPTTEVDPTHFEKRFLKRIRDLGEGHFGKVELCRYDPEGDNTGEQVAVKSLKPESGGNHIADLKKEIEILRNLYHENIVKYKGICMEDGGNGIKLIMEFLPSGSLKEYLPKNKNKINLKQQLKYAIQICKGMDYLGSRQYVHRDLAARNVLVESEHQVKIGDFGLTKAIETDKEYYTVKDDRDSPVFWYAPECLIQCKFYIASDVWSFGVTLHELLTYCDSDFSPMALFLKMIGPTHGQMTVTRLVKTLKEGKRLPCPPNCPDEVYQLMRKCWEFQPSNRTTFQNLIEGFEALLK

[10] = target: Tyrosine-protein kinase JAK1 (Mus musculus) (UniProt P52332); assay: as §5; format: cell-based; conditions: BaF3
Chain of Tyrosine-protein kinase JAK1 (Mus musculus) (P52332 whole entry): as above

Mus musculus [11] = assay: In vivo inhibition of Jak2 in mouse transfected with mouse BA/F3 cells expressing TEL-Jak2 assessed as inhibition of STAT5 phosphorylation at 3 to 10 mg/kg, po by Western blotting analysis; format: functional, organism-based; conditions: BaF3, TDE = time-dependent effect; method in brief: as §3
[12] = target: Receptor-type tyrosine-protein kinase FLT3 (Homo sapiens, UniProt P36888); assay: Inhibition of human Flt3; method in brief: as §2
Chain of Receptor-type tyrosine-protein kinase FLT3 (P36888 whole entry): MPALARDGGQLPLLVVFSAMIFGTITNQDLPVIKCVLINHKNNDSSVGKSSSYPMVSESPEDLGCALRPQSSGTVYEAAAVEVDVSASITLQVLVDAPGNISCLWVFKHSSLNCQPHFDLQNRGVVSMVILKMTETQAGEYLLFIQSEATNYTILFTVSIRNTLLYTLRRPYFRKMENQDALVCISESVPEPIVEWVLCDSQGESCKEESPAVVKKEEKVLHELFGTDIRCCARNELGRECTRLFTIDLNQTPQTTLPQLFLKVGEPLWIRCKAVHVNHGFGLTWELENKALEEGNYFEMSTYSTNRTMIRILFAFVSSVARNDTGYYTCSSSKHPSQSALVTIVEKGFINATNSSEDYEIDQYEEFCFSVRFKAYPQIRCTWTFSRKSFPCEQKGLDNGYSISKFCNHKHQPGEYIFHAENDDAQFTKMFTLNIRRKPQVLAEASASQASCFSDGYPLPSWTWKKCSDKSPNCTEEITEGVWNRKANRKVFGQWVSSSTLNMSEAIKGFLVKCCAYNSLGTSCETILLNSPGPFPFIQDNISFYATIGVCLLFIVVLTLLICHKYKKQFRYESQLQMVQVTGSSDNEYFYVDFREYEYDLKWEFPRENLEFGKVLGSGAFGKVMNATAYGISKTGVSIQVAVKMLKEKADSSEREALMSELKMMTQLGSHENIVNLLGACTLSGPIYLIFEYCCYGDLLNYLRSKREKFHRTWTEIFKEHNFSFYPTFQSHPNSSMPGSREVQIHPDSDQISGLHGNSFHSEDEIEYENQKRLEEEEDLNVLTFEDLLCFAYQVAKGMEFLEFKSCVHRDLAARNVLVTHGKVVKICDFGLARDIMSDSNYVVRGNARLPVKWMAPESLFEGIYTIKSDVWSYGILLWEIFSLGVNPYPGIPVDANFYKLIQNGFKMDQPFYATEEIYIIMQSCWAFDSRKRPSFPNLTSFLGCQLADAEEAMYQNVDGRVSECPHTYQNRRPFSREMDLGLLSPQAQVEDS

[13] = target: Fibroblast growth factor receptor 1 (Homo sapiens, UniProt P11362); assay: Inhibition of human FGFR1; method in brief: as §2
Chain of Fibroblast growth factor receptor 1 (P11362 whole entry): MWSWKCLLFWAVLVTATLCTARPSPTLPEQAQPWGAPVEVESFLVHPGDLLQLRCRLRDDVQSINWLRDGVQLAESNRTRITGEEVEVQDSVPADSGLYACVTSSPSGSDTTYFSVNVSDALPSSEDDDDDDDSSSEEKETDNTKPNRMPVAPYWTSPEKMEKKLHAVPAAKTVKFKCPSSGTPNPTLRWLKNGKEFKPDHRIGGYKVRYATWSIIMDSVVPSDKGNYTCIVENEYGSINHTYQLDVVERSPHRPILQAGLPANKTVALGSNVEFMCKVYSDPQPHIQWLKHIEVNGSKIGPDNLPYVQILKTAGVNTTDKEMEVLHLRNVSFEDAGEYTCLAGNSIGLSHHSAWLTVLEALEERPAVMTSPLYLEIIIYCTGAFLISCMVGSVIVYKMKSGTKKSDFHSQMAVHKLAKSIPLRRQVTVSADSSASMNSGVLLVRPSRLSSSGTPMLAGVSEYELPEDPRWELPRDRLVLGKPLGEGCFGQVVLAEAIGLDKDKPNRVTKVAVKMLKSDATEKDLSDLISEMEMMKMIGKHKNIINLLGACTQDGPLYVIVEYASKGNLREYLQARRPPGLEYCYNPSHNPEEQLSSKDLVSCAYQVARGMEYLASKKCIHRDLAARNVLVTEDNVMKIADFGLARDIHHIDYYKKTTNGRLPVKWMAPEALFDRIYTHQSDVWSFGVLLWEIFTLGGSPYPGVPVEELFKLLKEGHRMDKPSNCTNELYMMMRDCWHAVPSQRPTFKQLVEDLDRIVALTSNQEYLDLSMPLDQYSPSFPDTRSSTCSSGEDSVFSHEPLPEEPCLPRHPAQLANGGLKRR

Canis familiaris = assay: Oral bioavailability in beagle dog at 10 mg/kg; format: ADME, organism-based, Canis lupus familiaris; conditions: in vivo; method in brief: as §4
Mus musculus [14] = assay: In vivo inhibition of Jak2 in mouse transfected with mouse BA/F3 cells expressing TEL-Jak2 assessed as inhibition of STAT5 phosphorylation at 3 mg/kg, po after 8 hrs by Western blotting analysis; format: functional; conditions: BaF3, 8 h; method in brief: as §3
[15] = Cytotoxicity against human SET2 cells expressing Jak2 V617F mutant after 72 hrs by MTS assay; format: functional; conditions: SET-2, 72 h
[16] = target: Serine/threonine-protein kinase SIK1 (Homo sapiens, UniProt P57059); assay: Inhibition of human SIK; method in brief: as §2
[17] = Half life in beagle dog at 2.5 mg/kg, iv; format: ADME, organism-based, Canis lupus familiaris; parameters: dose 2.5 mg/kg, route intravenous; conditions: in vivo; method in brief: as §4
[18] = target: ALK tyrosine kinase receptor (Homo sapiens, UniProt Q9UM73); assay: Inhibition of human ALK; method in brief: as §2
Chain of ALK tyrosine kinase receptor (Q9UM73 whole entry): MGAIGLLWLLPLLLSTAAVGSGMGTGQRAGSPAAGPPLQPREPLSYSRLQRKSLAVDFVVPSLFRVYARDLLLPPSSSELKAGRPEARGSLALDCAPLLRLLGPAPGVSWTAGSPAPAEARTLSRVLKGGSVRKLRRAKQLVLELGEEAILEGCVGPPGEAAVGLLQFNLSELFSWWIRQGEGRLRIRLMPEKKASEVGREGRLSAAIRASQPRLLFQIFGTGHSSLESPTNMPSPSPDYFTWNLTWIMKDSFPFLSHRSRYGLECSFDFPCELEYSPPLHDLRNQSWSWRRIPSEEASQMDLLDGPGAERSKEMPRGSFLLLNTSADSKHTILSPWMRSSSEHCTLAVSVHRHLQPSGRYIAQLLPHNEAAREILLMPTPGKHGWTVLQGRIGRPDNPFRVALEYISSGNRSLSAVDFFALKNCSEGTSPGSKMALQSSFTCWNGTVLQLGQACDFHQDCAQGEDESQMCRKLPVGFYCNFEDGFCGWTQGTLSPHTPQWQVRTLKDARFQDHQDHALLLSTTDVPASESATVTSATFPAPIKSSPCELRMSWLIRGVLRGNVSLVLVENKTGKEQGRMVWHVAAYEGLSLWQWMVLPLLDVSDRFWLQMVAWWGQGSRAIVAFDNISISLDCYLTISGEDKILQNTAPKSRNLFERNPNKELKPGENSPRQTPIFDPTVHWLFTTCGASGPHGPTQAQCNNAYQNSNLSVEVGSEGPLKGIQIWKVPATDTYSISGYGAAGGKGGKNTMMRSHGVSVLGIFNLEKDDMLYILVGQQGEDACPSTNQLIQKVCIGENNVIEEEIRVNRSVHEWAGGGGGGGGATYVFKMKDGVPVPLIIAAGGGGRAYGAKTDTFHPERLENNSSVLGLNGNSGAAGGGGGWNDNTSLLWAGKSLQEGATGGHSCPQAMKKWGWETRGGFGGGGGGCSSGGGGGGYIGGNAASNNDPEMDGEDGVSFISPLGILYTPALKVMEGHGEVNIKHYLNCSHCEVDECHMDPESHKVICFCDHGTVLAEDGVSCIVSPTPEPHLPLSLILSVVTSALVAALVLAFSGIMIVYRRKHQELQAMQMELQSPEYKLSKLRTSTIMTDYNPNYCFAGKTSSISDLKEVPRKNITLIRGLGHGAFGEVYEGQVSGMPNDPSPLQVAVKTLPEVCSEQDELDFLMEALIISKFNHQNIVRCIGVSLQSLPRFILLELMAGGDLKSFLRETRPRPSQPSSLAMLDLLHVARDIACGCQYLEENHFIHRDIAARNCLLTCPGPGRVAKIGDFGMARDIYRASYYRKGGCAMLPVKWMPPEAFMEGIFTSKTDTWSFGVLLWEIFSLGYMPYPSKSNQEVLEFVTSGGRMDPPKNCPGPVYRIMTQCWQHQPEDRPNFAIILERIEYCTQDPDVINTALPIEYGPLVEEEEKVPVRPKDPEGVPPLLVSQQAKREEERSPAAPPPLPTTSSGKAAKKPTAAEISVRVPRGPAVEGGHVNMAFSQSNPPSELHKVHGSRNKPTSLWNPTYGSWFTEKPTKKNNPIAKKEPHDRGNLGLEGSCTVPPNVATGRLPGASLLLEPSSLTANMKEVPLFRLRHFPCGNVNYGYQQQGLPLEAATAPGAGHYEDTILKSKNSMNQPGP

[19] = Cytotoxicity against human UKE1 cells expressing Jak2 V617F mutant after 72 hrs by MTS assay; format: functional; conditions: UKE1, 72 h
Aurora kinase A = Aurora kinase A (Homo sapiens, UniProt O14965); assay: Inhibition of human aurora A kinase; method in brief: as §2
[20] = Clearance in Wistar rat at 10 mg/kg, po and 3 mg/kg, iv; format: ADME, organism-based; conditions: in vivo
Method in brief: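 Rat pharmacokinetics. Oral dose 10 mg/kg in 0.1% HPMC. IV dose 3 mg/kg in 40% DMA/40% PEG/20% saline. Clearance, half-life, Vdss and oral bioavailability derived from the plasma profiles.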

SMILES: C[C@H](Nc1nc(Nc2cn(C)cn2)c2cc[nH]c2n1)c1ncc(F)cn1
- Activity (Mus musculus [1]): 7.2%
- GI50 [2]: 220 nM
- IC50 [3]: 200 nM
- inhibition in vivo at 3 mg/kg [4]: 50%
- IC50 [5]: 220 nM
- inhibition in vivo at 10 mg/kg (Mus musculus [6]): 50%
- half-life [7]: 7.6 h
- IC50 [8]: 2.7 nM
- IC50 [9]: 260 nM
- inhibition [10]: Dose-dependent effect
- inhibition (Mus musculus [11]): tde
- IC50 [12]: 45 nM
- IC50 [13]: 50 nM
- F (Canis familiaris): 64%
- inhibition in vivo at 3 mg/kg (Mus musculus [14]): 30%
- GI50 [15]: 14 nM
- IC50 [16]: 190 nM
- half-life [17]: 12.4 h
- IC50 [18]: 50 nM
- GI50 [19]: 55 nM
- IC50 (Aurora kinase A): 58 nM
- clearance [20]: 36 mL/min/kg
